Reference: ChEMBL document CHEMBL3351404, “Structure-Activity Studies Reveal the Oxazinone Ring Is a Determinant of Cytochrome P450 2B6 Activity Toward Efavirenz” (ACS Med Chem Lett, 2014)

Columns and labels:
Liver microsome [1] = assay: Drug metabolism in pooled human liver microsomes assessed as compound formation at 10 uM incubated for 60 mins in presence of NADPH by uHPLC-MS/MS method; assay type: ADME; conditions: 1 h
Summary of the method: (§1)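 Metabolite identification in human liver microsome incubations with 10 μM substrate. Products were assigned by m/z (monooxygenated, dihydroxylated, N-dealkylated), uHPLC retention time and MS/MS fragment ions. Parallel incubations in isotopic water located the inserted oxygen from +2 shifts in fragment masses.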

Cytochrome P450 2C19 [2] = molecular target: T1, Cytochrome P450 2C19 (Homo sapiens, UniProt P33261); assay: Drug metabolism assessed as CYP2C19 (unknown origin)-mediated metabolite formation at 10 uM incubated for 60 mins in presence of NADPH by uHPLC-MS/MS method; assay type: ADME; conditions: 1 h
T1 sequence (P33261 whole entry): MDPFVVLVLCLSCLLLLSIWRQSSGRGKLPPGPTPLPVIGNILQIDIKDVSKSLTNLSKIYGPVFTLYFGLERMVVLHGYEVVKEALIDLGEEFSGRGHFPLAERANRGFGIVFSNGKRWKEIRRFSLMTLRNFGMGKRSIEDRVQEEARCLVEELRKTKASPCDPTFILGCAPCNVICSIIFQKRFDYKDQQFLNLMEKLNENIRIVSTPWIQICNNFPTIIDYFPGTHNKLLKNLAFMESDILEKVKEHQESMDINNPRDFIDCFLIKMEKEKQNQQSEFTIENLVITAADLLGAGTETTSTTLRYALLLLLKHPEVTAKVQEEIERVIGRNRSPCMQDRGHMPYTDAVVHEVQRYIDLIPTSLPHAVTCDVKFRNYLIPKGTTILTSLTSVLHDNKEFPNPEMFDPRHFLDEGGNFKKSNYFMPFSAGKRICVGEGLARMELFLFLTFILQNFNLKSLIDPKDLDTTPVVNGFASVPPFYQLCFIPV
Summary of the method: (§2)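 Individual cDNA-expressed human P450s (CYP2B6 in insect microsomes) were incubated separately with each analogue at 10 μM. The enzyme panel covers the major drug-metabolizing P450s. Products were monitored as the metabolites first found in human liver microsome incubations, identified by m/z and retention time.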

Liver microsome [3] = assay: Drug metabolism in pooled human liver microsomes assessed as mono-oxygenated metabolite formation at 10 uM incubated for 60 mins in presence of NADPH by uHPLC-MS/MS method; assay type: ADME; conditions: 1 h; summary of the method: as §1
Cytochrome P450 2C19 [4] = molecular target: T1, Cytochrome P450 2C19; assay: Drug metabolism assessed as CYP2C19 (unknown origin)-mediated compound formation at 10 uM incubated for 60 mins in presence of NADPH by uHPLC-MS/MS method; assay type: ADME; conditions: 1 h; summary of the method: as §2
Cytochrome P450 2B6 [5] = molecular target: T2, Cytochrome P450 2B6 (Homo sapiens, UniProt P20813); assay: Inhibition of CYP2B6 (unknown origin) assessed as reduction in hydroxybupropion formation at 10 uM incubated for 10 mins by uHPLC-MS/MS method; assay type: ADME; conditions: 10 min, 10 µM
T2 sequence (P20813 whole entry): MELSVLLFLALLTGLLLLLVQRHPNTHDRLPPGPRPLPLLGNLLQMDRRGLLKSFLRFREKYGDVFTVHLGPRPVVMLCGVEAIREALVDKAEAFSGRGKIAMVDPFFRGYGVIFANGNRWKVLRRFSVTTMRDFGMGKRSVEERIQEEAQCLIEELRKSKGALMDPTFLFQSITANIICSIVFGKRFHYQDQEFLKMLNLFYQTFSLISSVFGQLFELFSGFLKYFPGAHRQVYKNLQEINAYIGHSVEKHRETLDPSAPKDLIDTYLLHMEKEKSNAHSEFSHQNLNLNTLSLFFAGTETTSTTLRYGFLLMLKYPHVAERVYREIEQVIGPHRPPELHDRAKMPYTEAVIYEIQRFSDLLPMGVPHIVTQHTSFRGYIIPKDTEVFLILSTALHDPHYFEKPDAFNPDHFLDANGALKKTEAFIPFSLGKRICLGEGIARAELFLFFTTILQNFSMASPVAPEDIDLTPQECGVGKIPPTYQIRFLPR
Summary of the method: (§3)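 CYP2B6 insect microsomes were coincubated with the probe substrate bupropion plus test compound at 10 μM. Hydroxybupropion formation was measured and compared with a vehicle control.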

Cytochrome P450 1A2 [6] = molecular target: T3, Cytochrome P450 1A2 (Homo sapiens, UniProt P05177); assay: Drug metabolism assessed as CYP1A2 (unknown origin)-mediated metabolite formation at 10 uM incubated for 60 mins in presence of NADPH by uHPLC-MS/MS method; assay type: ADME; conditions: 1 h; summary of the method: as §2
T3 sequence (P05177 whole entry): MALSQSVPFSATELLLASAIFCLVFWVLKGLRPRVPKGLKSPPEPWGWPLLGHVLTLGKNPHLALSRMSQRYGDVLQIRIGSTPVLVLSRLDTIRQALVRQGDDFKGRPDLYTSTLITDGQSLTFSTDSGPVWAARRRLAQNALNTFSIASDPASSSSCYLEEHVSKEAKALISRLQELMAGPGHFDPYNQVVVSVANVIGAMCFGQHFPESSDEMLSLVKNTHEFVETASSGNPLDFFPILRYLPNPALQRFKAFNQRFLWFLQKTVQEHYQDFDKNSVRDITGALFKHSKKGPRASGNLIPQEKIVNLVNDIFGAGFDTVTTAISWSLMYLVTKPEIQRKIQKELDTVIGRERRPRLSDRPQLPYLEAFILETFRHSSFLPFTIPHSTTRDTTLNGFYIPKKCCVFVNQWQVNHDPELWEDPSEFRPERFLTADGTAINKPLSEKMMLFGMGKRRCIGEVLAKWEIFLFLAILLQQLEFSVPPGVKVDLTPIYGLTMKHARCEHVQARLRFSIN

[7] = Retention time of the compound by uHPLC-MS/MS method; assay type: physicochemical; summary of the method: as §1
Cytochrome P450 1A2 [8] = molecular target: T3, Cytochrome P450 1A2; assay: Drug metabolism assessed as CYP1A2 (unknown origin)-mediated compound formation at 10 uM incubated for 60 mins in presence of NADPH by uHPLC-MS/MS method; assay type: ADME; conditions: 1 h; summary of the method: as §2
Cytochrome P450 2D6 [9] = molecular target: T4, Cytochrome P450 2D6 (Homo sapiens, UniProt P10635); assay: Drug metabolism assessed as CYP2D6 (unknown origin)-mediated compound formation at 10 uM incubated for 60 mins in presence of NADPH by uHPLC-MS/MS method; assay type: ADME; conditions: 1 h; summary of the method: as §2
T4 sequence (P10635 whole entry): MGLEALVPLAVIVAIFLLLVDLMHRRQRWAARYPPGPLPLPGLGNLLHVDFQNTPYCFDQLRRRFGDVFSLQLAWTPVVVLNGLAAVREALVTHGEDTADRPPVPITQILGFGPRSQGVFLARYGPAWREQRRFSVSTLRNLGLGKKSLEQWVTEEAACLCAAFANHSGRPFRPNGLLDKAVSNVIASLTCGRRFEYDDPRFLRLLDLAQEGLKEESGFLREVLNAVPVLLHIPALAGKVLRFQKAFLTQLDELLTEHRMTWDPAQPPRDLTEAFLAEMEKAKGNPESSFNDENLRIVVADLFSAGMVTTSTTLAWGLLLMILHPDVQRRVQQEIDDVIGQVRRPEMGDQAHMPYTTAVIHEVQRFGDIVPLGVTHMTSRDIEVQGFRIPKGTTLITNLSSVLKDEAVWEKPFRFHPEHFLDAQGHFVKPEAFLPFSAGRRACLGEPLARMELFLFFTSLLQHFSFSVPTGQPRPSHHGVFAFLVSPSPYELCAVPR

Cytochrome P450 2B6 [10] = molecular target: T2, Cytochrome P450 2B6; assay: Activity of CYP2B6 (unknown origin) assessed as maximum depletion rate constant pre-incubated for 5 mins in presence of NADPH by uHPLC-MS/MS based substrate depletion kinetics assay; assay type: ADME
Summary of the method: (§4)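 cDNA-expressed CYP2B6 in insect microsomes. Parent loss was followed over time by substrate depletion, chosen because several metabolites form. Km and maximum depletion rate constant (kdep max, min–1) were derived from depletion kinetics, and Vmax was expressed as pmol/min/pmol P450.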

CYP2B6 [11] = molecular target: T5, CYP2B6 (Homo sapiens, UniProt P20813); assay: Activity of CYP2B6 (unknown origin) pre-incubated for 5 mins in presence of NADPH by uHPLC-MS/MS based substrate depletion kinetics assay; assay type: ADME; conditions: CYP2B6 enzyme (unknown origin); summary of the method: as §4
T5 sequence (P20813 whole entry): T2 sequence (P20813 whole entry)

Cytochrome P450 2B6 [12] = molecular target: T2, Cytochrome P450 2B6; assay: Activity of CYP2B6 (unknown origin) assessed per pmol protein pre-incubated for 5 mins in presence of NADPH by uHPLC-MS/MS based substrate depletion kinetics assay; assay type: ADME; summary of the method: as §4
Cytochrome P450 2B6 [13] = molecular target: T2, Cytochrome P450 2B6; assay: Drug metabolism assessed as CYP2B6 (unknown origin)-mediated metabolite formation at 10 uM incubated for 60 mins in presence of NADPH by uHPLC-MS/MS method; assay type: ADME; conditions: 1 h; summary of the method: as §2
Cytochrome P450 3A5 = Cytochrome P450 3A5 (Homo sapiens, UniProt P20815); assay: Drug metabolism assessed as CYP3A5 (unknown origin)-mediated metabolite formation at 10 uM incubated for 60 mins in presence of NADPH by uHPLC-MS/MS method; conditions: 1 h
Cytochrome P450 3A5, sequence (P20815 whole entry, looked up): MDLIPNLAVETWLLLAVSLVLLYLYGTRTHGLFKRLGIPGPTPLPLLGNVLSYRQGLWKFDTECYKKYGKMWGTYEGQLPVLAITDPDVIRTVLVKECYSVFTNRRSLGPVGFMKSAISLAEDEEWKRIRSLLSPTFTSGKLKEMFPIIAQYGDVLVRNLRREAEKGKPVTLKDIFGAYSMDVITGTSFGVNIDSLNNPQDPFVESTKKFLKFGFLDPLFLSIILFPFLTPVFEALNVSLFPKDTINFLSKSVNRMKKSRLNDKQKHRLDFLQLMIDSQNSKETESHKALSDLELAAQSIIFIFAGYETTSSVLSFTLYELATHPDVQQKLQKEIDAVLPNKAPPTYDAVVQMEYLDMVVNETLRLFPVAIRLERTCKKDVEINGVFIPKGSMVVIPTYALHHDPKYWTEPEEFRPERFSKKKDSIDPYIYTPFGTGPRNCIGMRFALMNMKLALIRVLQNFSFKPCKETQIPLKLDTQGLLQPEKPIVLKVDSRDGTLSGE

CYP2B6 [14] = molecular target: T5, CYP2B6; assay: Inhibition of CYP2B6 (unknown origin) assessed as reduction in hydroxybupropion formation by measuring remaining enzyme activity at 10 uM incubated for 10 mins by uHPLC-MS/MS method; assay type: ADME; conditions: probe bupropion (hydroxybupropion formation), read-out: Activity; summary of the method: as §3
Liver microsome [15] = assay: Drug metabolism in pooled human liver microsomes assessed as N-dealkylated metabolite formation at 10 uM incubated for 60 mins in presence of NADPH by uHPLC-MS/MS method; assay type: ADME; conditions: 1 h; summary of the method: as §1
Cytochrome P450 2D6 [16] = molecular target: T4, Cytochrome P450 2D6; assay: Drug metabolism assessed as CYP2D6 (unknown origin)-mediated metabolite formation at 10 uM incubated for 60 mins in presence of NADPH by uHPLC-MS/MS method; assay type: ADME; conditions: 1 h; summary of the method: as §2
Liver microsome [17] = assay: Drug metabolism in pooled human liver microsomes assessed as mono-oxygenated metabolite formation at 10 uM incubated for 60 mins in presence of NADPH and using isotopic water by uHPLC-MS/MS method; assay type: ADME; conditions: 1 h; summary of the method: as §1

| Drug metabolism (Liver microsome [1]) | Drug metabolism (Cytochrome P450 2C19 [2]) | Drug metabolism (Liver microsome [3]) | Drug metabolism (Cytochrome P450 2C19 [4]) | inhibition (INH) (Cytochrome P450 2B6 [5]) | Drug metabolism (Cytochrome P450 1A2 [6]) | Retention_time [7] [min] | Drug metabolism (Cytochrome P450 1A2 [8]) | Drug metabolism (Cytochrome P450 2D6 [9]) | K (Cytochrome P450 2B6 [10]) [min⁻¹] | Km (CYP2B6 [11]) [µM] | Vmax (Cytochrome P450 2B6 [12]) [pmol/min] | Drug metabolism (Cytochrome P450 2B6 [13]) | Drug metabolism (Cytochrome P450 3A5) | activity at 10 min, 10 µM (CYP2B6 [14]) [%] | Drug metabolism (Liver microsome [15]) | Drug metabolism (Cytochrome P450 2D6 [16]) | Drug metabolism (Liver microsome [17]) | Compound |
| --- | --- | --- | --- | --- | --- | --- | --- | --- | --- | --- | --- | --- | --- | --- | --- | --- | --- | --- |
| metabolite_detected | metabolite_detected | metabolite_detected | metabolite_detected | Active | metabolite_detected | 7.31 | metabolite_detected | metabolite_detected |  |  |  |  |  |  |  |  |  | Nc1ccc(Cl)cc1[C@@](O)(C#CC1CC1)C(F)(F)F |
| metabolite_detected | metabolite_detected | metabolite_detected | metabolite_detected | Active | metabolite_detected | 7.25 | metabolite_detected | metabolite_detected |  |  |  |  |  |  |  |  |  | Nc1ccc(Cl)cc1[C@](O)(C#CC1CC1)C(F)(F)F |
|  |  | metabolite_detected |  |  | metabolite_detected |  |  |  | 0.0057 | 0.23 | 0.13 | metabolite_detected | metabolite_detected |  |  |  |  | O=C1Nc2ccc(Cl)cc2[C@@](/C=C/C2CC2)(C(F)(F)F)O1 |
|  | metabolite_detected |  |  |  | metabolite_detected |  |  |  |  |  |  |  |  | 52 | metabolite_detected | metabolite_detected |  | COc1ccc(CNc2ccc(Cl)cc2[C@@](O)(C#CC2CC2)C(F)(F)F)cc1 |
|  | metabolite_detected |  |  |  | metabolite_detected |  |  |  |  |  |  |  |  | 62 | metabolite_detected | metabolite_detected |  | COc1ccc(CNc2ccc(Cl)cc2[C@](O)(C#CC2CC2)C(F)(F)F)cc1 |
|  | metabolite_detected | metabolite_detected |  |  |  |  |  |  | 0.14 | 0.22 | 3.2 | metabolite_detected |  | 2 |  |  | metabolite_detected | FC(F)(F)[C@@]1(C#CC2CC2)OCNc2ccc(Cl)cc21 |
| metabolite_detected |  |  |  |  |  | 4.98 |  |  |  |  |  |  |  |  |  |  |  | O=C1Nc2ccc(Cl)cc2[C@@](/C=C/C2(O)CC2)(C(F)(F)F)O1 |
